# Screening results: PubChem, The Scripps Research Institute Molecular Screening Center
# Shown are actives, neighbours in structure and some others; about 3.2% of the full set was active somewhere.
# DAGLB inh = DAGLB lipase inhibitors, primary screen, biochemical, fluorescence, HTS | AID 504411, 2011 | Diacylglycerol lipase-beta (Homo sapiens), Q8NCG7 | 340,000 tested, 0.059% active | inhibition, % at 5.17 µM | HEK293T DAGLB membrane lysate, EnzChek fluorogenic substrate; in the data active means inhibition above about 34%;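 further: 0% = enzyme with vehicle and 100% = wells lacking enzyme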
# LEDGF integ inh = blockers of LEDGF/p75-dependent integrase strand transfer – biochemical, TR-FRET, high throughput, primary screen; inhibition, % at 3.7 µM; HIV-1 integrase (with human LEDGF/p75); TR-FRET IN-LEDGF/p75 DNA integration, Eu/Cy5; 370,000 tested, 0.64% active;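 active means inhibition above the screen-wide mean plus 3 SD, cut at about 13% in these data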;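 further: signal is the Cy5 over europium emission ratio at 671 and 618 nm; 0% = plate median of compound wells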
# HTRA1 inh = HTRA1 serine protease inhibitors, primary screen, biochemical, fluorescence polarization, HTS. recombinant HTRA1, FP-rhodamine activity-based probe. 340,000 tested, 0.5% active. inhibition, % at 5.96 µM; in the data active means inhibition above about 36%;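 further: 0% = enzyme with DMSO and 100% = wells lacking enzyme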
# mABHD4 FP = ABHD4 inhibitors, primary screen, biochemical, fluorescence polarization, mouse; (Lyso)-N-acylphosphatidylethanolamine lipase (Mus musculus), Q8VD66; inhibition, % at 8.92 µM; purified mABHD4, FP-Rh probe fluorescence polarization; 370,000 tested, 0.54% active;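 active means inhibition exceeding the mean over every tested compound plus 3 SD, cut at about 30% in these data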;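 further: 0% = plate median of compound wells and 100% = S159A mutant with DMSO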
# Target sequence (Q8VD66 whole entry, looked up): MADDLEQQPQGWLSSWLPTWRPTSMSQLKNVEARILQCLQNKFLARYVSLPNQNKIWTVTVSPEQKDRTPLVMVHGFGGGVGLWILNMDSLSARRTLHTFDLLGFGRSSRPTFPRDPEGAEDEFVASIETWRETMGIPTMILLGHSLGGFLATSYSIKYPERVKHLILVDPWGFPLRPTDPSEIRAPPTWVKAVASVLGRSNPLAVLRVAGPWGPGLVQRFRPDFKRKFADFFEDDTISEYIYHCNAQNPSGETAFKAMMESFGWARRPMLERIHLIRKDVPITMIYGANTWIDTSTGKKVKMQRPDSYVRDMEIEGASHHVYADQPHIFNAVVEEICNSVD
#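 Assay system: wild-type mouse ABHD4 protein; compound: single nominal dose of 8.92 µM, 0.89% DMSO final; schedule: 45 min + 60 min at 25 °C; measured by: FP readout, ex 525 nm / em 598 nm; evaluation: % inhibition of FP-Rh probe binding versus controls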
# rCAG RNA binder = binders of r(CAG) RNA repeats, primary screen, biochemical, fluorescence; 370,000 tested, 1.3% active; inhibition, % at 3 µM; r(CAG) RNA repeat, TO-PRO-1 dye displacement fluorescence;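 active means inhibition above the plate cutoff, the mean of all test compounds on that plate plus 3 SD, cut at about 35% in these data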;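 further: 0% = DMSO alone and 100% = 100 µM mitoxantrone as full dye displacement; higher means more dye released from RNA so lower well fluorescence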
# PRMT1 inh = PRMT1 methyltransferase inhibitors, primary screen, biochemical, fluorescence polarization; AID 652257, 2013; 370,000 tested, 1.3% active; recombinant PRMT1, activity-based probe fluorescence polarization; inhibition, % at 2.79 µM;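 active means inhibition above about 21% made by adding two undisclosed values, limit read from the data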
# Target sequence (Q99873 whole entry, looked up): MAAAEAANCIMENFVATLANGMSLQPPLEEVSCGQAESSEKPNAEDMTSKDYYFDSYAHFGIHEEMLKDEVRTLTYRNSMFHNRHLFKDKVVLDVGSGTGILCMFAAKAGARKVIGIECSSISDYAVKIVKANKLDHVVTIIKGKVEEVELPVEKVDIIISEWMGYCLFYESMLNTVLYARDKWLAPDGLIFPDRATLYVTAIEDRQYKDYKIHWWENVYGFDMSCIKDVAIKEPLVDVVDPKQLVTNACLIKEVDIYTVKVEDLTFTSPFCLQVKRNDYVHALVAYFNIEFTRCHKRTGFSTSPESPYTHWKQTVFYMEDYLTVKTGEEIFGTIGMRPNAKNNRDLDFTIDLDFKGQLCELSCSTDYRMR
# rCAG binder conf = small molecules binding CAG repeat RNA – biochemical, fluorescence, confirmation; r(CAG) RNA repeat, TO-PRO-1 dye displacement fluorescence; shares compounds with rCAG RNA binder; 4,300 tested, 70% active; AID 652065, 2013; inhibition, % at 3 µM;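 active means inhibition above a per-plate cutoff, the mean inhibition of sample wells plus 3 SD, cut at about 35% in these data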;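 further: loss of TO-PRO-1 fluorescence as compound displaces dye from 1x1 AA loop RNA; 0% = DMSO only wells and 100% = 100 µM mitoxantrone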
# dCAG dye counter = displacement of TO-PRO-1 from CAG DNA duplex, counter-screen for rCAG RNA repeat binder project, biochemical, fluorescence, TO-PRO-1 dye, d(CAG) DNA oligo; shares compounds with rCAG RNA binder; d(CAG) DNA oligo TO-PRO-1 dye displacement; inhibition, % at 3 µM; 4,300 tested, 94% active; AID 652068, 2013;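 active means inhibition above its plate's cutoff, the mean test-well inhibition plus 3 SD, cut at about 4.8% in these data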;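 further: 0% = DNA dye mix with DMSO and 100% = 100 µM mitoxantrone; hits displace the dye from DNA and so lower well fluorescence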
# DNA CAG DR = inhibitors of DNA CAG/GTC TO-PRO-1 complex, dose response, counter-screen for rCAG RNA repeat binder project, biochemical, fluorescence, TO-PRO-1 dye. 250 tested, 20% active. IC50, µM. DNA CAG/GTC duplex TO-PRO-1 dye displacement fluorescence. shares compounds with rCAG RNA binder; in the data active means IC50 below about 10 µM
# The depositor's hits bear a star; i = inactive; . = no result shown.
SMILES,DAGLB inh,LEDGF integ inh,HTRA1 inh,mABHD4 FP,rCAG RNA binder,PRMT1 inh,rCAG binder conf,dCAG dye counter,others
CC(NS(=O)(=O)c1ccc(Cl)cc1)C(=O)OCC(=O)c1ccc[nH]1 (stereo unspecified),-1.2,6.2,1.9,1.8,3.2,1.3,.,.,
O=C1/C(=C\c2cccc([N+](=O)[O-])c2O)SC(=S)N1Cc1ccccc1,20.4,-4.0,9.4,-27.4,37.3*,15.8,93.4*,78.2*,
O=C1/C(=C/c2ccc(O)c([N+](=O)[O-])c2)SC(=S)N1Cc1ccccc1,6.3,1.5,3.0,5.4,7.1,-2.8,.,.,
Cc1c(CCC(=O)N2CCC[C@H]2C(=O)O)c(=O)oc2c(C)c3oc4c(c3cc12)CCCC4,4.6,1.5,-7.8,-5.0,37.6*,3.5,58.1*,18.6*,DNA CAG DR=>29.9
COc1ccc(NC(=O)c2sc(=O)n(Cc3ccc(SC)cc3)c2C)cc1OC,.,-3.9,.,-2.6,0.5,0.0,.,.,
CCOC(=O)C1=C(C)N=c2s/c(=C\c3ccc(OCC(=O)O)cc3)c(=O)n2C1c1ccc(OC(C)C)cc1 (stereo unspecified),3.5,3.9,-38.1,-72.9,64.5*,30.4*,85.0*,54.5*,
O=C(CSCCO)Nc1ccc(C2CCCCC2)cc1,0.5,4.4,-1.1,-12.7,-1.4,-1.2,.,.,
CC(NC(=O)c1ccc(Br)o1)C1CCCO1 (stereo unspecified),-0.5,4.5,6.9,-3.9,0.5,-2.0,.,.,
Cc1cc(Oc2ccc(Cl)cc2)nc(-c2ccccn2)n1,1.5,-0.1,3.6,-0.8,88.0*,5.5,0.1,-1.4,
CCOC(=O)C1=C(C)N=c2s/c(=C/c3ccc(OCC(=O)O)cc3)c(=O)n2C1c1cc(OC)c(OC)c(OC)c1 (stereo unspecified),-2.1,2.2,-3.6,-17.3,41.8*,18.4,73.6*,37.1*,
CC1(C(=O)NS(=O)(=O)Cc2cccc(Cl)c2)CCN1C(=O)C/C=C/c1ccccc1 (stereo unspecified),.,-2.4,.,1.7,39.0*,-0.4,35.5*,8.3*,
CN(CCc1ccccc1)C(=O)c1ccc(NC(=O)Cc2cccc(NC(=O)C3CCN(C(=O)C4CCCCC4)CC3)c2)cc1,-0.9,3.2,-19.7,-7.0,7.0,-2.5,.,.,
O=C(O)/C(=C\c1ccc2ccccc2c1)c1cccc2ccccc12,7.2,4.0,-9.5,-11.3,57.8*,-1.5,52.3*,17.4*,
Cc1ccc(-c2nc3ccccc3nc2Cl)cc1,-6.9,-0.9,-6.4,4.6,-3.1,0.6,.,.,
CCCOc1ccc(C(=O)NNC(=S)NC(=O)c2ccccc2[N+](=O)[O-])cc1,6.7,-1.2,8.4,1.2,35.8*,-5.6,20.4,7.0*,
CC1(C)OC2CC(=O)OCC23C1CC(=O)C1(C)C3CCC2(C)C(c3ccoc3)OC(=O)C3OC321 (stereo unspecified),.,0.0,.,-1.1,-0.7,-0.7,.,.,
Cc1[nH]c(=O)nc(SCc2ccc(Cl)c(Cl)c2)c1C#N,6.6,5.0,-21.1,-42.7,37.7*,-1.2,30.4,7.2*,
CCOc1cccc(-c2nnc(SCC(=O)Nc3ccc4c(c3)OCO4)n2N)c1,.,-2.1,.,-2.1,2.5,3.5,.,.,
Cc1c(CC(=O)O)c(=O)oc2cc(OCc3ccc(Cl)cc3)ccc12,0.7,2.0,0.8,8.7,38.1*,-2.5,32.8,6.9*,
Cc1cc(=O)[nH]c(SCC(=O)N2CCCc3ccccc32)n1,2.0,-3.4,3.9,8.3,-1.8,4.3,.,.,
CCN(c1cccc(C)c1)S(=O)(=O)c1nnc(NC(=O)c2ccco2)s1,6.3,4.4,-2.2,-2.2,38.8*,4.5,28.5,6.5*,
CCOc1ccc(OCC(=O)OCC(=O)Nc2ccc3[nH]c(=O)[nH]c3c2)cc1,3.1,-0.8,8.3,6.1,-2.1,-3.3,.,.,
CCOc1cc(/C=C2/SC(=O)N(CC(=O)N3CCc4ccccc4C3)C2=O)ccc1OCC(=O)O,-3.8,0.9,-9.9,-16.9,56.7*,0.4,60.3*,20.7*,
COc1cccc([C@@H]2CC=C(C(=O)O)[C@H](c3cccc(Cl)c3)N2S(=O)(=O)c2ccc(C)cc2)c1,8.6,1.6,-21.3,26.8,62.3*,1.9,62.9*,26.0*,
Cc1ccc2[nH]c(C(=O)N/N=C/c3ccccc3O)c(C)c2c1,-2.3,1.4,24.8,13.4,12.0,2.0,.,.,
SMILES,DAGLB inh,LEDGF integ inh,HTRA1 inh,mABHD4 FP,rCAG RNA binder,PRMT1 inh,rCAG binder conf,dCAG dye counter,others
CCc1nnc(NS(=O)(=O)c2ccc(N/C=C\C(=O)c3ccc(C)cc3)cc2)s1,6.3,3.5,-19.7,8.1,54.6*,2.6,71.9*,38.5*,
Cc1ccc(-c2nn(CCC(=O)O)cc2/C=C\C(=O)c2ccc(Br)cc2)cc1,7.4,1.4,-56.6,-34.1,68.2*,-1.3,73.9*,31.9*,DNA CAG DR=i
CC(=O)c1sc(N/N=C\c2ccc(Br)cc2)nc1C,0.2,-2.3,-6.0,18.3,16.9,-2.6,.,.,
CC(=O)c1ccc(N=Nc2ccc(C)cc2)cc1,7.0,0.6,12.0,2.4,0.2,-0.6,.,.,
O=C(Nc1ccc(S(=O)(=O)Nc2nccs2)cc1)c1cc(-c2ccccc2Cl)nc2ccccc12,8.3,1.1,-58.9,-56.2,76.4*,1.7,76.9*,40.5*,
CCN1C(=O)c2cccc3c(Cl)ccc(c23)C1=O,-3.2,7.0,2.8,-8.1,2.8,-5.2,.,.,
Cc1ccc(NC(=O)c2ncn(CCCNCc3ccccn3)n2)cc1C,-5.3,-5.2,-0.6,-1.7,2.2,-5.1,.,.,
